# Compound activity (PubChem BioAssay)
# Platelet DG rel: inhibitors of platelet dense granule secretion, primary screen, cell-based, MLPCN, human platelets; human platelet-rich plasma, SFLLRN dense granule ATP release, luminescence; inhibition, %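 (compounds screened at 7.5 µM in platelet-rich plasma)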; 300,000 tested, 0.22% active;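 active = mean replicate score, as percent of positive control, at or above 50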
# KLK5 inh: human KLK5 protease inhibitors, primary screen, biochemical, 1536-well. Kallikrein-5 (Homo sapiens), Q9Y337. recombinant hK5, fluorogenic AMC substrate cleavage. inhibition, % at 5 µM. 210,000 tested, 0.59% active;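 active = inhibition of 40% or more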
# FXIIa inh: human FXIIa protease inhibitors, primary screen, biochemical, 1536-well | Coagulation factor XII (Homo sapiens), P00748 | purified FXIIa, Boc-QGR-AMC fluorogenic substrate, 2 h | inhibition, % at 5 µM | 220,000 tested, 0.3% active | AID 800, 2007; in the data active = inhibition above about 40%
# Wee1 degr inh: Wee1 degradation inhibitors, primary screen, cell-based, HeLa, Wee1K328M-luciferase, luminescence | HeLa Luc-Wee1K328M stability; 100% = proteasome inhibitor MG132 effect | AID 1321, 2008 | Wee1-like protein kinase (Homo sapiens), P30291 | 220,000 tested, 1.2% active | reporter increase, % at 5 µM;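 active = activation above the mean of all tested compounds plus 3 SD, set per screening run, cut at about 8.8% in these data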;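 also: cells exposed to compound for 20 h before luminescence read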
# Thrombin inh: human alpha-thrombin inhibitors, primary screen, counter-screen for coagulation protease inhibitor project, biochemical, 1536-well, fluorogenic AMC substrate; Prothrombin (Homo sapiens), P00734; Boc-VPR-AMC fluorogenic substrate cleavage; inhibition, % at 5 µM; 220,000 tested, 0.26% active; AID 1046, 2008;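 active = inhibition at or above 40%; inactive = inhibition below 40%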
#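 System – human alpha-thrombin protein · Reagent – Boc-VPR-AMC substrate, 15 µM final · Compound – 5 µM single dose in 0.2% DMSO · Schedule – reaction at room temperature · Technique – AMC fluorescence at 355 nm excitation and 460 nm emission · Read-out basis – % inhibition relative to enzyme controls and enzyme-free blanks · Control set – no-compound enzyme wells and no-enzyme blanks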
# FXIa inh 1536: human FXIa protease inhibitors, primary screen, biochemical, 1536-well. purified FXIa, Boc-Glu-Ala-Arg-AMC fluorogenic substrate. inhibition, % at 5 µM. 220,000 tested, 0.14% active. AID 798, 2007;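 active = inhibition of at least 40%; inactive = inhibition below 40%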;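 also: fluorescence of freed AMC excited at 355 nm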
# Target sequence (P03951 19-387 limits assumed): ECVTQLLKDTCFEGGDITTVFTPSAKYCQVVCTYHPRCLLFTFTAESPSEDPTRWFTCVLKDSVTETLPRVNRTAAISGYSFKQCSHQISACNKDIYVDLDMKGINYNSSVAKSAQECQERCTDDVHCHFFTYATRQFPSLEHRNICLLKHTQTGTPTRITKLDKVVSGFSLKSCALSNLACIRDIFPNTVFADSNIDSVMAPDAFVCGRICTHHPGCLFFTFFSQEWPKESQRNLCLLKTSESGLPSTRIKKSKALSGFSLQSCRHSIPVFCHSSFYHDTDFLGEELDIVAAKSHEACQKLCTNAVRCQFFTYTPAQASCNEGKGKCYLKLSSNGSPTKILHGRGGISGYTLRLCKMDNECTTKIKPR
# Target sequence (P03951 388-625 limits assumed): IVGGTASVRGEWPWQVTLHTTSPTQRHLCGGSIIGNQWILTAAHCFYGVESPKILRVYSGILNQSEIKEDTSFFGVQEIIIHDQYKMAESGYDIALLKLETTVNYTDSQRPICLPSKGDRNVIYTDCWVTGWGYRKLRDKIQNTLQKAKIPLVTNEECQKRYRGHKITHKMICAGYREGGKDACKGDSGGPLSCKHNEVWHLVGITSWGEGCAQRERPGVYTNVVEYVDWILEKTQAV
# Numbers stand for hits; – = inactive; · = no result given. Compounds with a hit are over-represented: about 1.8% of the library has one in this group of screens.
SMILES,Platelet DG rel,KLK5 inh,FXIIa inh,Wee1 degr inh,Thrombin inh,FXIa inh 1536
CN(C)S(=O)(=O)c1cccc(-c2csc(N/N=C/c3ccco3)n2)c1,–,–,–,–,–,–
Cc1cc(C)n(CC(=O)N/N=C/c2ccco2)n1,–,–,–,9.2,–,–
CNS(=O)(=O)c1cc(C(=O)O)ccc1OC,–,–,40.9,–,–,–
Cn1c(SCC(=O)NCc2cccs2)nnc1-c1cccs1,–,52,–,–,–,–
NC(=O)C1(N2CCCCC2)CCN(Cc2ccc(F)cc2)CC1,–,48.7,–,–,–,–
CN(C)c1ccc(C(=O)/C=C/c2ccco2)cc1,–,–,–,9.4,–,–
CCc1cc2c3c(c1)C1(C(=O)N3C(C)(C)C=C2C)C(C#N)=C(N)Oc2[nH]c(=O)[nH]c(=O)c21 (stereo not drawn),–,–,–,–,–,–
CC(NC(=O)c1ccc(CS(C)(=O)=O)cc1)c1cccc2ccccc12 (stereo not drawn),–,·,·,·,·,·
N/C(=N/S(=O)(=O)c1ccccc1)c1cccc([N+](=O)[O-])c1,–,·,–,–,–,–
COc1cc2c(cc1OC)-c1cc(Nc3ccc(C)cc3)nc(=O)n1CC2,113.0,·,·,·,·,·
Cc1cc(Oc2ccc(-c3nnc(-c4ccccc4)o3)cc2[N+](=O)[O-])ccc1Cl,–,43,–,–,–,–
C/C(CC(=O)Nc1c(C)cc(C)cc1C)=N\NC(=O)c1cnccn1,–,–,–,–,–,–
CCn1c(COc2ccc(Cl)cc2)nnc1SCc1nc2ccccc2[nH]1,–,–,–,–,–,–
CCOc1ccc(NC(=O)C(CC(=O)O)Cc2ccc(Br)cc2)cc1 (stereo not drawn),–,·,·,·,·,·
Cc1ccc(C(=O)n2cnc3ccccc32)cc1C,–,·,·,·,·,·
CC1(C)C2CC=C(/C=N/n3cnnc3)C1C2 (stereo not drawn),–,–,49,–,–,–
CC1CCCN(c2nc(NCc3ccco3)nc(N)c2[N+](=O)[O-])C1 (stereo not drawn),–,–,–,–,–,–
CC(CC(=O)NC1CCCC1)c1ccccc1 (stereo not drawn),–,60.2,–,–,–,–
Cc1ccc(OCCCc2c(C)n[nH]c2C)cc1,–,–,–,–,–,–
Nc1nnc(SCC(=O)c2ccc3ccccc3c2)s1,–,–,–,–,–,–
Clc1ccc(-n2ncc3c(NCC4CCCO4)ncnc32)cc1 (stereo not drawn),–,–,–,9.6,–,–
CCCCOc1ccc(Cc2n[nH]c(=S)n2N)cc1,–,–,–,–,–,–
c1cc(CNC2=NCCCCC2)ccn1,–,65,–,–,–,–
CCOC(=O)C1=C(COC(=O)C(CC)Oc2ccccc2)NC(=O)NC1C (stereo not drawn),–,·,·,·,·,·
COc1ccc(NC(=O)N2CCCC(CNS(=O)(=O)c3cccs3)C2)c(C)c1 (stereo not drawn),–,–,–,–,–,–
SMILES,Platelet DG rel,KLK5 inh,FXIIa inh,Wee1 degr inh,Thrombin inh,FXIa inh 1536
CN(C)c1ccc(C(=S)N2CCN(c3ccc([N+](=O)[O-])cc3)CC2)cc1,–,–,49,–,–,52
COc1cccc(NC(=O)Nc2cccnc2)c1,–,71,40,–,–,–
CCn1nc(C)c(CNC(=O)c2cc(COc3ccc(F)cc3Cl)on2)c1C,–,–,43.1,–,–,–
COc1cc(C(=O)Nc2cccc(-c3cn4cccnc4n3)c2)cc(OC)c1OC,–,–,–,–,–,–
CC(=O)N1CCC2(CC1)NC(=O)N(c1ccccc1)N2,–,–,–,–,–,–
O=C1C=C(Nc2ccc(Cl)cc2Cl)CC(c2ccco2)C1 (stereo not drawn),–,–,–,9.7,–,–
Cc1nn(C)c(C(=O)NN)c1Cl,–,–,–,–,–,–
C/C(=N\NC(=O)c1cccc(S(=O)(=O)N2CCCC2)c1)c1ccc(OCC(=O)N(C)C)cc1,–,·,·,·,·,·
c1ccc2c(-c3nnc4n3CCCCC4)cc(-c3ccncc3)nc2c1,–,–,–,–,45,–
CCn1c(COc2ccc(OC)cc2)nnc1SCc1nc2ccccc2c(=O)[nH]1,–,–,–,9.8,–,–
CCOC(=O)c1cccc(N2C(=O)C3C4C=CC(CC4)C3C2=O)c1 (stereo not drawn),–,·,·,·,·,·
Cc1ccc(-c2nnn(CC(=O)N(c3cnc4ccccc4c3)C(C(=O)NC3CCCC3)c3ccncc3)n2)o1 (stereo not drawn),–,–,–,–,–,–
CC(C)(C)c1ccc(Cn2nnc3c(=O)[nH]c(C4CCN(C(=O)Cc5cccs5)CC4)nc32)cc1,–,118,–,–,–,–
COc1ccc(NC(=O)Nc2cccnc2)c(OC)c1,–,·,–,–,–,–
N#Cc1c[nH]n2c(=O)c3c(nc12)CCCC3,–,70,–,–,–,–
COc1ccc2nc(NCc3ccccc3)[nH]c2c1,–,–,–,–,–,–
Cc1cc2ncn(C(=O)c3ccc4c(c3)OCO4)c2cc1C,·,–,–,–,41,–
CC(C1CC2CCC1C2)N1CC(O)=C(c2nc3ccccc3[nH]2)C1=N (stereo not drawn),–,–,49,–,–,–
O=C(Nc1nccs1)c1ncc(Cl)c(Cl)c1Cl,–,·,·,·,·,·
COc1ccc(-c2ccc(SC)nn2)cc1,57,–,–,–,–,–
Cc1cc(C)cc(N(CC(=O)Nc2cccc(C)n2)S(=O)(=O)c2c(C)noc2C)c1,–,–,–,–,–,–
COc1ccc(CNc2nc(-c3cccnc3)nn2C(=O)c2cccs2)cc1,–,–,–,–,–,–
COc1ccccc1CC(=O)NN1C(=O)c2ccccc2C1=O,–,44.3,105.8,–,–,–
OC[C@H]1O[C@@H](n2cnc3c(NC4CCCC4)ncnc32)[C@H](O)[C@@H]1O,57,–,–,–,–,–
N#Cc1ccc(OCC(=O)n2cc(C(=O)c3cc(Cl)cc(Cl)c3O)cn2)cc1,–,–,–,–,–,–
SMILES,Platelet DG rel,KLK5 inh,FXIIa inh,Wee1 degr inh,Thrombin inh,FXIa inh 1536
COc1ccccc1C(=O)N/C(=C/c1ccccc1)C(=O)Nc1ccc(C(=O)O)cc1,–,–,–,10,–,–
CC(=O)N1CCC(N(CCN2CCOCC2)C(=S)Nc2c(C)cccc2C)CC1,–,–,–,–,–,–
CC(=O)c1sc(NC(=O)COc2ccc(Cl)cc2C)nc1C,–,59,71,–,–,–
Cc1ccc(C(=O)N/C(=C/c2ccc(-c3cccc([N+](=O)[O-])c3)o2)C(=O)NC(C)C)cc1,–,–,–,–,–,–
COc1ccc(S(=O)(=O)n2nc(-c3ccc(Cl)cc3)cc2N)cc1OC,–,48,–,–,–,–
COc1cccc(C(=O)Nc2nc(SCc3ccc(Cl)cc3)n[nH]2)c1,–,–,–,–,51,–
